High-throughput results deposited in PubChem by Johns Hopkins Ion Channel Center.
MrgX1 antagonist: antagonists of human MrgX1 receptor, primary screen, HEK293 cells, Fluo-4 calcium flux. Mas-related G-protein coupled receptor member X1 (Homo sapiens), Q96LB2. BAM8-22 antagonism; hits give low values. B-score at 10 µM. hit rate 1.3% among 310,000. AID 588676, 2011;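 active = calcium-response B-score plate-corrected more than 3 library SD below zero, starting fluorescence within 5 deviations, no agonist response on first addition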;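 also: peak minus trough fluorescence over baseline after final BAM8-22 challenge near maximal dose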
Target sequence (Q96LB2 whole entry, looked up): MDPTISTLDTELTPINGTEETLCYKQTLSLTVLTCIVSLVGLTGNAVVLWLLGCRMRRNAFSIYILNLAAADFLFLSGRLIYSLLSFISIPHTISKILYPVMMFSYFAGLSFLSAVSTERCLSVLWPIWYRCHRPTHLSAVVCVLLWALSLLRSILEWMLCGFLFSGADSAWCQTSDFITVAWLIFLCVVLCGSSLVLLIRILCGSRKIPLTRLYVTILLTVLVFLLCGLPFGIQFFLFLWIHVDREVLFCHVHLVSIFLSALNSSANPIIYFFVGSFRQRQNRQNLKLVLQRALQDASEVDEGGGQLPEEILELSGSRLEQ
RGS4 block: RGS4 inhibitors, primary screen, cell-based, HEK293 M3R inducible RGS4, calcium flux | Regulator of G-protein signaling 4 (Homo sapiens), P49798 | Fluo-4 calcium flux; hits give high values; triggered by carbachol at its EC20 | B-score at 10 µM | hit rate 0.45% among 310,000 | AID 463165, 2010;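 active = B-score, a plate-corrected calcium signal, over three deviations above library mean, with baseline fluorescence within five deviations of library mean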;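 also: RGS4 expression induced by doxycycline in cells with stable M3 receptor; B-score is computed from the integrated fluorescence ratio over baseline after carbachol; higher B-score means a larger calcium signal and so more RGS4 inhibition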
Target sequence (P49798 whole entry, looked up): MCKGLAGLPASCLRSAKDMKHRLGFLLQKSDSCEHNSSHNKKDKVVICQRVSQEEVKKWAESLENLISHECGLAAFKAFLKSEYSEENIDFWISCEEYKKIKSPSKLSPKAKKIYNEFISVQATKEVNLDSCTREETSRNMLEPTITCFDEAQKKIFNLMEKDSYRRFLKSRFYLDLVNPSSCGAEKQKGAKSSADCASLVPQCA
MrgX1 allo act: positive allosteric modulators of MrgX1, primary screen, HEK293 cells, Fluo-4 calcium flux. Mas-related G-protein coupled receptor member X1 (Homo sapiens), Q96LB2. FDSS; hits give high values. B-score at 10 µM. hit rate 0.63% among 310,000. AID 588675, 2011;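 active = plate-corrected calcium response at least 3 library SD above typical, normal starting fluorescence, not activating the receptor alone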;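 also: compound read alongside a low EC10 to EC30 dose of BAM8-22 agonist; peak minus trough fluorescence over baseline measured at the second addition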
MrgX1 ag: agonists of human MrgX1 receptor, primary screen, HEK293 cells, Fluo-4 calcium flux; Fluo-4 calcium fluorescence, agonist mode; hits give high values; hit rate 0.44% among 310,000; Mas-related G-protein coupled receptor member X1 (Homo sapiens), Q96LB2; B-score at 10 µM;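 active = calcium response B-score plate-corrected fluorescence ratio at least 3 library SD, with starting fluorescence B-score inside 5 SD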
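Material: HEK293 cells stably expressing human MrgX1 receptor | Quantity: 15,000 cells per well | Times: Cells plated overnight, dye loaded 0.5 h 37 °C, 0.5 h room temperature | Measured by: Kinetic Fluo-4 NW fluorescence of intracellular calcium | Control set: Positive and negative controls per plate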
RGS4 pot: RGS4 potentiators or activators, primary screen, cell-based, HEK293 M3R inducible RGS4, calcium flux. carbachol calcium flux Fluo4; hits give low values. B-score at 10 µM. hit rate 0.92% among 310,000;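 active = B-score of the integrated calcium signal more than 4 SD below the library mean, with starting fluorescence not abnormally high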;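 also: negative B-score means reduced calcium response which marks RGS4 activation or potentiation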
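test system = HEK293 cells with stable M3R and inducible RGS4 | schedule = recording 10 s baseline at 1 Hz, 100 s post-agonist | technique = Fluo4-AM (2 µM) calcium-flux fluorescence, kinetic read | measure = Agonist-evoked peak-minus-minimum fluorescence over baseline, integrated ratio, B score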
MrgX1 PAM conf: MrgX1 positive allosteric modulators, duplicate retest, confirmation, HEK293 cells, Fluo-4 calcium flux; shares compounds with MrgX1 allo act; Fluo-4 calcium fluorescence, FDSS; activation (ratio percentage), % at 10 µM; hit rate 13% among 1,200;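 active = ratio at least 3 SD above the weak peptide control, stable starting fluorescence, no direct agonism earlier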;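 also: compound followed by low BAM8-22 agonist challenge near EC20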
MrgX1 antag conf: MrgX1 receptor antagonists, duplicate retest, confirmation, HEK293 cells, Fluo-4 calcium flux. shares compounds with MrgX1 antagonist. BAM8-22 calcium flux; hits give low values. remaining BAM8-22 calcium response % of control (hits give low values), % at 10 µM. hit rate 19% among 2,300. AID 602420, 2012;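 active = remaining agonist calcium response no higher than 100% minus 3 SD of agonist-only control wells, with starting fluorescence near control levels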;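 also: agonist BAM8-22 given at a near maximal EC90 to ECmax level; peak minus minimum fluorescence divided by baseline after agonist addition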
HEK293 Ca flux: nonspecific calcium signal in parental HEK293, confirmation, counter-screen for MrgX1 antagonist project, parental HEK293 cells, Fluo-4 calcium flux; shares compounds with MrgX1 antagonist; Fluo-4 calcium fluorescence, FDSS; hit rate 2% among 4,000; fluorescence ratio F(max-min)/F0 at 10 µM; AID 624111, 2012;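 active = duplicate-averaged calcium fluorescence ratio at least three times the standard deviation of buffer wells, a nonspecific response in parental cells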
HEK293 Ca counter: calcium response in parental HEK293 cells, primary screen, counter-screen for MrgX1 allosteric activator project, cell-based, Fluo-4 calcium flux, duplicate. shares compounds with MrgX1 antagonist. Fluo-4 fluorescence ratio; hits give high values. fluorescence ratio F(max-min)/F0 at 10 µM. hit rate 0.4% among 4,000;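 active = calcium fluorescence ratio, averaged over duplicates, at least 3 SD of the buffer-well ratio, meaning a nonspecific response in receptor-free cells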;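 also: untransfected parental HEK293 lacking MrgX1 used as counterscreen for MrgX1 allosteric activators; fluorescence change taken during the second addition on a kinetic imager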
HEK293 Ca cntr2: calcium response in parental HEK293 cells, primary screen, counter-screen for MrgX1 agonist project, cell-based, Fluo-4 calcium flux, duplicate, agonist mode. AID 624115, 2012. fluorescence ratio F(max-min)/F0 at 10 µM. Fluo-4 calcium fluorescence (FDSS); hits give high values. shares compounds with MrgX1 antagonist. hit rate 8.7% among 4,000;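 active = calcium fluorescence ratio at least three times the spread of buffer wells, meaning a non-specific response in parental cells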
* marks the source's active call; other numbers are inactive results; i = inactive; . = no result given. A selection: hits, their analogues and other compounds. The true share with any hit is near 3.5%.

SMILES	MrgX1 antagonist	RGS4 block	MrgX1 allo act	MrgX1 ag	RGS4 pot	MrgX1 PAM conf	HEK293 Ca flux	HEK293 Ca counter	HEK293 Ca cntr2	others
O=C(CS(=O)(=O)c1ccccc1)Nc1nc(-c2ccccc2)cs1	i	i	8.44*	i	i	i	i	i	i
CCn1c(/C=C/c2ccccc2)nc2ccccc2c1=O	i	i	7.71*	i	i	i	i	i	i
COc1ccc(N(CC(=O)NCCC2=CCCCC2)S(=O)(=O)c2c(C)[nH]c(=O)[nH]c2=O)cc1	i	i	i	i	i	.	.	.	.
CCOc1ccccc1CNS(=O)(=O)c1cc(-c2cc(C)no2)ccc1OC	i	i	i	i	i	.	.	.	.
COc1cc(OC)c(C2SCCCS2)cc1OC	i	i	12.8*	i	i	6.3%*	i	i	i
CC12CCC(C(=O)Nc3nc4ccc(Br)cc4s3)(OC1=O)C2(C)C (stereo unspecified)	i	i	16.5*	i	i	6.5%*	i	i	i
O=C(COC(=O)c1cccs1)c1ccccc1	i	i	18.2*	i	i	i	i	i	i
Cc1ccc(Cn2ncc3c(N4CCN(Cc5ccc(Cl)cc5)CC4)ncnc32)cc1	-12.1*	i	8.4*	i	i	i	i	i	i	MrgX1 antag conf=84.4%*
Cc1cc([N+](=O)[O-])nn1CCCC(=O)Nc1cc(Cl)ccc1Cl	i	i	i	i	i	.	.	.	.
CCOC(=O)N1CCC(NS(=O)(=O)c2ccc(C)cc2)CC1	i	i	8.23*	i	i	i	i	i	i
OCC1(Cc2ccccc2C(F)(F)F)CCN(Cc2ccccc2)CC1	i	i	i	i	i	.	.	.	.
COc1ccccc1-n1c(=O)c2c3c(sc2n2c(SC)nnc12)CCC3	i	i	15.2*	i	i	i	i	i	i
CC(C)(C)c1ccc(-c2noc(-c3ccc4c(c3)CCO4)n2)cc1	-5.01*	i	7.41*	i	i	i	i	i	i	MrgX1 antag conf=i
Cn1c(=NC(=O)C2CC2)sc2cccc(F)c21	i	i	11.3*	i	i	i	i	i	i
CCN(CC)S(=O)(=O)c1ccc2nc(SC)sc2c1	i	i	12.8*	i	i	i	i	i	i
CCN1CCN(c2c(/C=C3\SC(=S)N(Cc4ccco4)C3=O)c(C)c(C#N)c(=O)n2C)CC1	i	i	i	i	i	.	.	.	.
COc1ccc(-c2cc(C3CC3)nc(SCC(=O)c3cccs3)c2C#N)cc1	i	i	i	i	i	.	.	.	.
OC(CNCc1ccc(F)cc1)(c1ccc(F)cc1)c1ccc(F)cc1	i	i	i	i	i	.	.	.	.
CCc1ccc(N(CC(=O)Nc2ccc(OC)cc2OC)S(C)(=O)=O)cc1	i	i	14.7*	i	i	i	i	i	i
COc1ccc(OCC(O)Cn2cnc(-c3ccc(Br)cc3)c2)cc1 (stereo unspecified)	i	i	i	i	i	.	.	.	.
O=C(CCc1ccccc1)NC(=S)Nc1cccc(Br)c1	i	i	8.95*	i	i	i	i	i	i
COc1ccc(NC(=O)c2nc[nH]c2C(=O)N2CCC(C)CC2)cc1	i	i	8.16*	i	i	i	i	i	i
O=c1oc(-c2ccccc2)nc2sc3c(c12)CCCC3	i	i	13.1*	i	i	i	i	i	i
COc1ccc(C(C)=O)cc1COC(=O)Cc1cc(OC)c(OC)c(OC)c1	i	i	i	i	i	.	.	.	.
O=C(CCN1CCN(c2ccc([N+](=O)[O-])cc2)CC1)c1ccc(Cl)cc1	i	i	i	i	i	.	.	.	.
SMILES	MrgX1 antagonist	RGS4 block	MrgX1 allo act	MrgX1 ag	RGS4 pot	MrgX1 PAM conf	HEK293 Ca flux	HEK293 Ca counter	HEK293 Ca cntr2	others
CCOc1ccc(-c2[nH]ncc2-c2ccc(OC)c(OC)c2)c(O)c1	i	.	18.1*	i	.	i	i	i	i
CCCCCN1CC(=O)N2C(C)c3[nH]c4ccccc4c3C[C@H]2C1=O (stereo partly specified)	i	i	13.7*	i	i	i	i	i	i
CC1(c2nnc(-c3ccccc3)o2)CC(c2ccc([N+](=O)[O-])cc2)=NO1 (stereo unspecified)	i	i	i	i	i	.	.	.	.
CCCOc1ccc(NC(=O)c2c(-c3ccccc3)noc2C)cc1	i	i	i	i	i	.	.	.	.
COc1ccc(N(C)S(=O)(=O)c2ccc3c(c2)NC(=O)CO3)c(OC)c1	i	i	7.01*	i	i	i	i	i	i
COc1ccccc1/C=N/NC(=O)NC12CC3CC(CC(C3)C1)C2	i	i	i	i	i	.	.	.	.
Cc1ccc(NC(=S)NNC(=O)CSc2nc3ccccc3c(=O)n2-c2ccc(C)cc2)cc1	i	i	20.7*	i	i	i	i	i	i
CCc1nnc(NC(=O)c2nn(-c3ccccc3)nc2C)s1	i	i	i	i	i	.	.	.	.
O=C(CCC(=O)OCC(=O)c1ccc(-c2ccccc2)cc1)Nc1cccc2cccnc12	i	i	i	i	i	.	.	.	.
COc1cc2c(cc1OC)C(COc1cc(C)cc(C)c1)N(C(C)=O)CC2 (stereo unspecified)	i	i	i	i	i	.	.	.	.
